Screening results from PubChem BioAssay.
SKKanGAS inh – SKKanGAS growth inhibition; S. pyogenes SKKanGAS, kanamycin growth, BacTiter-Glo, 6 h; inhibition, % at 7.5 µM; actives 1.3% (n = 300,000);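 active = mean replicate score, as percent of positive control median, at least 50; inconclusive = mean below 50 but one replicate at or above 50; inactive = mean and every replicate below 50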;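 note: strain carries kanamycin resistance gene driven by streptokinase promoter and grows in 40 µg/ml kanamycin; loss of luminescence reflects streptokinase promoter inhibition or plain growth inhibition; 0% = median of DMSO wells and 100% = positive control at its reference dose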
Ins promoter up – MIN6 insulin promoter up-regulation. MIN6 insulin promoter-GFP reporter, high-content imaging; hits give high values. z-score at 5 µM. actives 0.3% (n = 190,000);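 active = z-score above 3 at 5 µM with at least 500 cells counted in the well; inconclusive = wells under 500 cells, flagged as cytotoxic or low count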
WT yeast gro inh – growth inhibition of WT yeast, mitochondrial fusion screen | mitochondrial fusion phenotypic screen, WT strain | inhibition, % at 10 µM | actives 2.1% (n = 190,000) | AID 1362; in the data active = inhibition above about 58%; tested in S. cerevisiae
Cl transport mod – KCC2 (human) Cl- transport modulation | actives 2.2% (n = 190,000) | B-score of Tl+ flux slope (higher = more flux/activation; lower = inhibition) at 10 µM | Q9H2X9 | KCC2 cells, thallium flux FluoZin-2 fluorescence | AID 1456;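 active = thallium flux slope and its plate-corrected score both differing from the plate sample mean at a set confidence after two filtering rounds, in either direction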;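 note: slope of fluorescence scaled to starting intensity during 10 to 20 s after thallium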
Autophagy HCS – autophagy modulation, high-content screen; calls only at 10 µM (by protocol); MEF GFP-LC3 puncta imaging; test concentration mostly 10 µM; actives 0.98% (n = 190,000);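 active = percentage of spot-positive cells more than 3 SD above its plate mean, without a fluorescence outlier flag or 80% toxicity; inconclusive = no clear call, values can overlap the other calls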;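 note: spot-positive cell cutoff set from DMSO-treated cells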
Rad51 HR inh – Rad51 (human) homologous recombination inhibition | Q06609 | hRad51 DNA strand exchange, fluorescence dequenching | inhibition, % at 10 µM | actives 0.085% (n = 200,000) | AID 1385;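 active = inhibition above 40% at the single screening dose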;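 note: 0% = DMSO control wells and 100% = blanks with heterologous ssDNA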
Target sequence (Q06609 whole entry, looked up): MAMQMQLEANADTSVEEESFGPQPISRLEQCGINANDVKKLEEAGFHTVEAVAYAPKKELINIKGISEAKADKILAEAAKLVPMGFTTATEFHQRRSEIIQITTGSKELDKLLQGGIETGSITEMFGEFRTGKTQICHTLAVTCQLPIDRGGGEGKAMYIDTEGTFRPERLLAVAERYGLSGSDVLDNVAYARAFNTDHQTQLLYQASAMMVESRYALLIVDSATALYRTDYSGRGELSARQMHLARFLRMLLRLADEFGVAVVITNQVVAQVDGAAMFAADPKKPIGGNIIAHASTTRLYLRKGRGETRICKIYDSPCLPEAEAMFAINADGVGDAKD
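material = hRad51 filaments on single-stranded DNA | timing = filaments 15 min 37 °C, then compound 30 min | signal = FRET fluorescence dequenching, excitation 485 nm, emission 520 nm | benchmarks = control wells and blank wells on each plate | evaluation = percent inhibition relative to plate controls and blanks | compound = 10 µM final, single point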
KCC2 secondary – KCC2 (human) modulation, secondary assay; shares compounds with Cl transport mod; HEK293-KCC2, thallium flux, FluoZin2 fluorescence; hits give high values; normalised thallium flux (F/F0 slope) at 10 µM; actives 15% (n = 3,700); AID 1713;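 active = thallium flux slope above the same plate's solvent-only control mean plus 3 SD; inconclusive = the two replicate wells disagree; inactive = no significant difference from solvent-only control wells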
KCC2 bumet counter – bumetanide-insensitive thallium flux in KCC2 cells with ouabain, counter-screen. shares compounds with Cl transport mod. HEK293-KCC2 + bumetanide/ouabain, thallium flux FluoZin2; hits give high values. normalized thallium flux at 10 µM. actives 49% (n = 3,700);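 active = thallium entry rate above the same plate's blocked-transporter control wells by more than 3 SD; inconclusive = the two repeat wells disagree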;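 note: raw slope of fluorescence over initial fluorescence between 10 and 20 s after thallium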
KCC2 secondary2 – KCC2 (human) modulation, second secondary assay. shares compounds with Cl transport mod. HEK293-KCC2, thallium flux FluoZin2 fluorescence; actives lie on both sides; F/F0 rise rate, 10–20 s post-thallium. normalized thallium flux at 10 µM. actives 23% (n = 3,700);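 active = thallium flux slope more than 3 SD above or below the plate's solvent-only control mean, mostly below; inconclusive = the two repeat wells disagreed; inactive = no significant shift from solvent-only controls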;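 note: raw slope with 0.1% DMSO as baseline and bumetanide as block control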
HEK counter1 – parental HEK flux effect, counter-screen; shares compounds with Cl transport mod; HEK293 parental cells, thallium flux FluoZin2, ouabain; baseline-ratio fluorescence slope, 10–20 s after thallium; thallium flux rate (normalised fluorescence) at 10 µM; actives 46% (n = 3,700); AID 1716;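 active = thallium flux rate significantly above the same plate's solvent-only control wells, beyond their mean plus 3 SD; inconclusive = the two replicate wells gave conflicting results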
KCC2 ouabain – KCC2 (human) modulation, ouabain retest. actives 48% (n = 3,700). raw Tl+ flux slope (below DMSO = inhibition, above = activation) at 10 µM. HEK293-KCC2, thallium flux FluoZin2 fluorescence; bidirectional: low = inhibitor, high = activator. shares compounds with Cl transport mod;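 active = thallium flux slope beyond 3 SD from same-plate DMSO control mean in most replicates, usually higher, sometimes lower; inconclusive = repeat tests gave conflicting results; inactive = no significant difference from controls in most replicates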;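 note: slope of initial-normalized fluorescence between seconds 10 and 20 after thallium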
HEK293 Tl flux2 – acts in parental HEK cells, second KCC2 counter-screen; actives 33% (n = 3,700); shares compounds with Cl transport mod; thallium flux slope at 10 µM; HEK293 parental, thallium flux FluoZin-2 fluorescence slope;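 active = thallium flux slope above the same plate's solvent-control mean plus 3 SD in both duplicate wells; inconclusive = duplicate wells that disagreed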;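 note: run without ouabain in cells lacking the KCC2 cotransporter; slope of fluorescence scaled to its starting value between 10 and 20 s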
Numbers without * were called inactive. This is a sample that favours compounds with a hit; in the whole collection about 4.2% have one here.

Results for COC(=O)c1sc(N)c(C(=O)OC)c1COC(=O)C12CC3CC(CC(O)(C3)C1)C2 ?
SKKanGAS inh: 6.1

What do the screens show for `O=C(CN1CCN(S(=O)(=O)c2ccccc2)CC1)Nc1ccc2c(c1)CCC2`?
SKKanGAS inh: -20.5; Ins promoter up: 0.68; WT yeast gro inh: -10.2; Cl transport mod: 6.24*; Autophagy HCS: inactive; Rad51 HR inh: 1.5; KCC2 secondary: 0.00647; KCC2 bumet counter: 0.00477; KCC2 secondary2: inconclusive; HEK counter1: 0.00762; KCC2 ouabain: 0.0175; HEK293 Tl flux2: 0.0109

What do the screens show for `Cc1nc(CNC(=O)c2cc(COc3ccc(F)cc3Cl)on2)cs1`?
SKKanGAS inh: -13.9; Ins promoter up: -0.12; WT yeast gro inh: 7.3; Cl transport mod: -4.6*; Autophagy HCS: inactive; KCC2 secondary: 0.00651; KCC2 bumet counter: 0.00638; KCC2 secondary2: 0.0329; HEK counter1: 0.00426; KCC2 ouabain: 0.0146*; HEK293 Tl flux2: 0.0112

Results for Cc1cc(N)n2ncc(-c3ccccc3)c2n1 ?
SKKanGAS inh: -6.8; Ins promoter up: 0.35; WT yeast gro inh: 10.8; Cl transport mod: -0.187; Autophagy HCS: inactive; Rad51 HR inh: -4.5

Results for CCOC(=O)CNC(=O)CSc1nc2sc(C)c(C)c2c(=O)n1C ?
SKKanGAS inh: 6.4; WT yeast gro inh: 8.8; Autophagy HCS: inactive; Rad51 HR inh: 4.5; KCC2 secondary: 0.00642; KCC2 bumet counter: 0.0185*; KCC2 secondary2: 0.0373; HEK counter1: 0.0174*; KCC2 ouabain: 0.0266*; HEK293 Tl flux2: 0.0209*

What do the screens show for `Cc1ccc(S(=O)(=O)NC(=S)NC2CCCCC2)cc1`?
SKKanGAS inh: 0.3; Ins promoter up: 0.28; WT yeast gro inh: -6.6; Cl transport mod: 13.4*; Autophagy HCS: inactive; Rad51 HR inh: 12.0; KCC2 secondary: 0.0156*; KCC2 bumet counter: 0.0317*; KCC2 secondary2: 0.0367; HEK counter1: inconclusive; KCC2 ouabain: 0.0335*; HEK293 Tl flux2: 0.013

What do the screens show for `O=C(O)CC1(CC(=O)NCc2cc(F)cc3c2OCOC3)CCCCC1`?
SKKanGAS inh: 2.1; Ins promoter up: 1.84; Cl transport mod: 1.1; Rad51 HR inh: 11.0

How did CCCOC(=O)c1ccc(NC(=O)c2ccccc2OC)cc1 do in these assays?
SKKanGAS inh: -4.0; Ins promoter up: 0.47; WT yeast gro inh: 24.1; Cl transport mod: -1.52; Autophagy HCS: inactive; Rad51 HR inh: -3.8

Results for O=C(NC(=S)NCCc1ccccc1)c1cccc(Cl)c1 ?
SKKanGAS inh: 0.1

Results for Nc1nonc1-n1nnc(C(=O)N/N=C/c2ccccc2Cl)c1COc1ccc(F)cc1 ?
SKKanGAS inh: 24.1; Cl transport mod: 1.12; Rad51 HR inh: 29.7

What do the screens show for `CCN(CC)CCn1c(=S)[nH]c2ccccc2c1=O`?
SKKanGAS inh: -5.2; Ins promoter up: -0.15; WT yeast gro inh: 0.1; Cl transport mod: 0.889; Autophagy HCS: inactive; Rad51 HR inh: -0.4

What do the screens show for `O=C(/C=C/c1ccccc1)NC(=S)NNC(=O)Cc1cccs1`?
SKKanGAS inh: 78.9*; WT yeast gro inh: 12.8; Cl transport mod: 6.25*; Autophagy HCS: inactive; Rad51 HR inh: -2.2; KCC2 secondary: 0.00967; KCC2 bumet counter: 0.026*; KCC2 secondary2: 0.0314; HEK counter1: inconclusive; KCC2 ouabain: inconclusive; HEK293 Tl flux2: 0.012

How did CC(/C=C/c1ccco1)=N\NC(=O)c1cc(Cl)ccc1O do in these assays?
SKKanGAS inh: 69.8*; Ins promoter up: 0.22; WT yeast gro inh: 3.4; Cl transport mod: 13.1*; Autophagy HCS: inactive; Rad51 HR inh: 0.7; KCC2 secondary: 0.0156*; KCC2 bumet counter: 0.0259*; KCC2 secondary2: 0.0392; HEK counter1: inconclusive; KCC2 ouabain: 0.0324*; HEK293 Tl flux2: 0.0105

How did C/C(N)=C(/C#N)C(=O)COC(=O)Cc1coc2cc(C)ccc12 do in these assays?
SKKanGAS inh: -2.8; Ins promoter up: 0.27; WT yeast gro inh: -14.4; Autophagy HCS: inactive; Rad51 HR inh: 1.6

What do the screens show for `CCC(C)N(C(=O)COc1ccc(NC(C)=O)cc1)C1CCS(=O)(=O)C1` (centres undefined)?
SKKanGAS inh: -0.2; Ins promoter up: 0.02; WT yeast gro inh: -2.6; Cl transport mod: -0.128; Autophagy HCS: inactive; Rad51 HR inh: -70.7

Results for Cc1cccc[n+]1CC(=O)c1ccc(NC(=O)c2ccccc2)cc1 ?
SKKanGAS inh: -4.9

How did CC(C)c1ccc(C(=O)NC(=S)Nc2ccc3[nH]c(=O)[nH]c3c2)cc1 do in these assays?
SKKanGAS inh: inconclusive; Ins promoter up: -0.4; Cl transport mod: -0.22; Rad51 HR inh: 8.2

Results for Cc1nc2c(c(=O)n1CCC1=CCCCC1)c1nc3ccccc3nc1n2/N=C/c1ccco1 ?
SKKanGAS inh: 39.5; Ins promoter up: -2.42; Cl transport mod: -5.85*; Autophagy HCS: inactive; KCC2 secondary: 0.0062; KCC2 bumet counter: 0.00456; KCC2 secondary2: 0.0289; HEK counter1: 0.00734; KCC2 ouabain: 0.0186; HEK293 Tl flux2: 0.0114

How did CCCCNC(=O)c1cc2cc(CC)ccc2[nH]1 do in these assays?
SKKanGAS inh: -6.1; Ins promoter up: 0.13; Cl transport mod: 0.743; Rad51 HR inh: 0.3

Results for Cc1noc(C)c1CSc1nc2sc3c(c2c(=O)n1C)CCCC3 ?
SKKanGAS inh: 17.9; Ins promoter up: -0.12; WT yeast gro inh: 15.0; Cl transport mod: -0.296; Autophagy HCS: inactive; Rad51 HR inh: 6.8
